Test results taken from ChEMBL document CHEMBL3091291, “Synthesis and pharmacological characterization of benzenesulfonamides as dual species inhibitors of human and murine mPGES-1” (Bioorg Med Chem, 2013).
Active and inactive are the calls of the source. The calls are words filed in the database; no cut-off is given here.

Key:
[1] = molecular target: Prostaglandin G/H synthase 1 (Homo sapiens) (UniProt P23219); assay: Inhibition of COX1 in human whole blood assessed as reduction in PGD2 production by measuring remaining activity at 100 uM after 1 hr by LC-MS/MS analysis
Sequence of Prostaglandin G/H synthase 1 (Homo sapiens) (P23219 whole entry): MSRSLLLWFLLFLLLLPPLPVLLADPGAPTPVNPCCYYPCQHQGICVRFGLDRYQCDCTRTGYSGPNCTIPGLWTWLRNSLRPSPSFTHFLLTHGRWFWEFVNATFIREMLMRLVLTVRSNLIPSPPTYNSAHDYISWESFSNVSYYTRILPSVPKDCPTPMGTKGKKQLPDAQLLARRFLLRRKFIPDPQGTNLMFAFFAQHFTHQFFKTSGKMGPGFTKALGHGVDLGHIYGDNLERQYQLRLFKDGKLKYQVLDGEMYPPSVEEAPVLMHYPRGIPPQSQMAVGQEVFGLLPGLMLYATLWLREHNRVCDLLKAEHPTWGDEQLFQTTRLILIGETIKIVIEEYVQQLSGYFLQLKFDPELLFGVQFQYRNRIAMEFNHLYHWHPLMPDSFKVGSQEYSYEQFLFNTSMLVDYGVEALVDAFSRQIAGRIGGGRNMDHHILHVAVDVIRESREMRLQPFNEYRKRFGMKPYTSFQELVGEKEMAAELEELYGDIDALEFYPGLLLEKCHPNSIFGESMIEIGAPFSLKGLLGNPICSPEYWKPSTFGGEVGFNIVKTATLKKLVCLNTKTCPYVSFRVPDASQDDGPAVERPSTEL

[2] = molecular target: T1, Prostaglandin G/H synthase 2 (Homo sapiens) (UniProt P35354); assay: Inhibition of LPS-stimulated COX2 in human whole blood assessed as reduction in PGF2alpha production by measuring remaining activity at 100 uM preincubated for 15 mins followed by LPS addition measured after 24 hrs by LC-MS/MS analysis
T1 sequence (whole entry): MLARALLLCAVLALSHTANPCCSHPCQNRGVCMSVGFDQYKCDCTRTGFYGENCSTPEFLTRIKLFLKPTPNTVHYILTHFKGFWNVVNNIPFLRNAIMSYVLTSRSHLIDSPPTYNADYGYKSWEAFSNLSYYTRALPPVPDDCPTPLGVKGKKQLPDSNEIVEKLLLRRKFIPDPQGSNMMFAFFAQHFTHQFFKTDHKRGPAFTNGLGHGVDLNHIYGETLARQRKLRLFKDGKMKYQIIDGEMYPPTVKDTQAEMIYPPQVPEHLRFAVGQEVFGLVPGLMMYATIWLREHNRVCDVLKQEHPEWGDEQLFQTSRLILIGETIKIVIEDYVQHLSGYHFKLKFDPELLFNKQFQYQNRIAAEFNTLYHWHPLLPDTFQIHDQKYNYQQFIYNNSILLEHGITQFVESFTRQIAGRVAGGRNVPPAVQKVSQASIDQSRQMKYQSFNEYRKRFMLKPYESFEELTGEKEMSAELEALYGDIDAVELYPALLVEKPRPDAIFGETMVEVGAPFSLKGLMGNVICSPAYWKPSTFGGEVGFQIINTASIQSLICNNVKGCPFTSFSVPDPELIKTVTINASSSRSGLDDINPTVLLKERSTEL
Outline: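 Heparinized human whole blood (500 µL) mixed with compound in DMSO, with acetylsalicylic acid added to block COX-1, held 15 min at 37 °C, then stimulated with LPS in autologous plasma to induce COX-2/mPGES-1. After 24 h at 37 °C, samples chilled 5 min on ice; plasma collected, prostaglandins extracted and measured by LC–MS/MS. Remaining activity given relative to vehicle control.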

[3] = molecular target: T2, Prostaglandin E synthase (Homo sapiens) (UniProt O14684); assay: Inhibition of mPGES-1 in human HeLa cells using PGH2 as substrate assessed as inhibition of IL-1beta/TNFalpha-stimulated PGE2 production at 1 to 10 uM after 24 hrs by LC-MS/MS analysis; assay type: cell-based
T2 sequence (whole entry): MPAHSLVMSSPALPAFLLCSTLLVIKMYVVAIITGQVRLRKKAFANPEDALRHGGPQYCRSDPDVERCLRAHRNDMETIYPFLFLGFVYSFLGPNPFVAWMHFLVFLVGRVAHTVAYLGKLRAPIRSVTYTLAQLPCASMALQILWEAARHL
Outline: (§1)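 HeLa cells (2 × 10⁴ per well) grown 24 h at 37 °C, then given fresh medium with 1 ng/mL IL-1b + 5 ng/mL TNFa (or PBS for unstimulated control) plus compound (1, 10 or 100 µM) or DMSO for 24 h at 37 °C. Supernatant mixed with H₃PO₄, EDTA and deuterated internal standards; PGE₂ measured by SPE and LC–MS/MS.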

HeLa = assay: Cytotoxicity against IL-1beta/TNFalpha-stimulated human HeLa cells assessed as cell viability up to 10 uM after 24 hrs by WST-1 assay; assay type: cell-based
Outline: (§2)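 HeLa cells seeded at 3 × 10³ per well in medium with 10% FCS, grown 24 h at 37 °C, then stimulated with IL-1b (1 ng/mL) + TNFa (5 ng/mL) and treated at the same time with compound (1, 10, 100 µM) or DMSO for 24 h. WST-1 reagent then added for 90–150 min; absorbance read at 450 nm against 620 nm reference.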

[4] = Cytotoxicity against IL-1beta/TNFalpha-stimulated human HeLa cells assessed as cell viability at 100 uM after 24 hrs by WST-1 assay; assay type: cell-based; conditions: IL-1beta/TNFalpha-stimulated HeLa cells, read-out: Activity; outline: as §2
Prostaglandin E synthase = molecular target: T3, Prostaglandin E synthase (Homo sapiens, UniProt O14684); assay: Inhibition of mPGES-1 in human HeLa cells using PGH2 as substrate assessed as inhibition of IL-1beta/TNFalpha-stimulated PGE2 production preincubated for 30 mins followed by substrate addition measured after 1 min by LC-MS/MS analysis; assay type: cell-based
T3 sequence (O14684 whole entry): T2 sequence (whole entry)
Outline: (§3)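 Microsomal fraction from HeLa, NIH-3T3 or RAW 264.7 cells, obtained by sonication and ultracentrifugation, resuspended in 0.1 M KPi pH 7.4 with 2.5 mM reduced GSH. Protein at 0.15 mg/mL (HeLa, NIH) or 0.3 mg/mL (RAW) incubated with compound 30 min on ice. Reaction started with 20 µM PGH₂, stopped after 1 min with FeCl₂/citric acid. PGE₂ quantified by SPE and LC–MS/MS. IC50 from four-parameter logistic fit of increasing concentrations.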

[5] = molecular target: T4, Prostaglandin E synthase (Mus musculus) (UniProt Q9JM51); assay: Inhibition of mPGES-1 in Swiss mouse NIH/3T3 cells using PGH2 as substrate assessed as inhibition of IL-1beta/TNFalpha-stimulated PGE2 production at 5 uM preincubated for 30 mins followed by substrate addition measured after 1 min by LC-MS/MS analysis; assay type: cell-based; outline: as §3
T4 sequence (whole entry): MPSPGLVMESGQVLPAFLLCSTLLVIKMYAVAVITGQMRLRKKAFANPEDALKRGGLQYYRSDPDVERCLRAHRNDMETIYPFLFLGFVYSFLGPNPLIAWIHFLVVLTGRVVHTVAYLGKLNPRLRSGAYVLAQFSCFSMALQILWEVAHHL

[6] = molecular target: T2, Prostaglandin E synthase (Homo sapiens); assay: Inhibition of mPGES-1 in human HeLa cells using PGH2 as substrate assessed as inhibition of IL-1beta/TNFalpha-stimulated PGE2 production at 100 uM after 24 hrs by LC-MS/MS analysis; assay type: cell-based; outline: as §1
[7] = molecular target: T2, Prostaglandin E synthase (Homo sapiens); assay: Inhibition of mPGES-1 in human HeLa cells using PGH2 as substrate assessed as inhibition of IL-1beta/TNFalpha-stimulated PGE2 production at 5 uM preincubated for 30 mins followed by substrate addition measured after 1 min by LC-MS/MS analysis; assay type: cell-based; outline: as §3

SMILES	Activity [1] [%]	Activity [2] [%]	inhibition [3]	Activity (HeLa)	viability at 24 h, 100 µM [4] [%]	IC50 (Prostaglandin E synthase) [µM]	inhibition [5] [%]	inhibition [6]	inhibition [7] [%]
O=C(O)c1ccc(S(=O)(=O)N(Cc2ccccc2)c2ccc(Oc3ccccc3)cc2)cc1	48.5	86.8	inactive	Non-toxic	50	1.7	71.2	Active	79.8
O=C(O)c1ccc(S(=O)(=O)N(Cc2ccccc2)Cc2ccc(Nc3ccccc3)cc2)cc1	109	90.9	inactive	Non-toxic	50	7.2	67.9	Active	78.5
COc1ccc(CN(Cc2ccccc2)S(=O)(=O)c2ccc(C(=O)O)cc2)cc1	89.2	107	inactive	Non-toxic	50	13.8	10.6	Active	39.9
O=C(O)c1ccc(S(=O)(=O)N(Cc2ccccc2)Cc2ccc(Oc3ccccc3)cc2)cc1	61.5	92.5	inactive	Non-toxic	50	1	65.1	Active	90
COc1ccc(CN(CC2CCCCC2)S(=O)(=O)c2ccc(C(=O)O)cc2)cc1	110	114	inactive	Non-toxic	50	10.2	48.5	Active	67.9
